# Calls of active or inactive are those of the source. No cut-off for these calls is given here.
# Assays:
# HK-2 [1] = test: Antiinflammatory activity in human HK2 cells assessed as suppression of cisplatin-induced MCP-1 mRNA level at 4 uM by SYBR-green based RT-PCR analysis; assay type: functional, cell-based
# Summary of the method: (§1)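 Overnight starvation of HK2 cells in DMEM/F12 with 0.5% FBS, then 6 h compound pretreatment before cisplatin 20 μM. Cells harvested after 24 h. Total RNA extracted with an RNeasy kit, and MCP-1, TNF-α or IL-6 mRNA quantified by real-time PCR. Three to four independent experiments.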
# HK-2 [2] = test: Protection against cisplatin-induced cell death in human HK2 cells assessed as increase in survival rate at 4 uM preincubated for 6 hrs followed by cisplatin addition measured after 24 hrs by MTT assay relative to control; assay type: functional; details: read-out: Survival
# Summary of the method: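 HK2 cells starved overnight in DMEM/F12 with 0.5% FBS, pretreated with compound for 6 h, then exposed to cisplatin (20 μM) for 24 h. Compounds from 5 mM DMSO stocks. Viability by MTT: 0.5 mg/mL final, 4 h at 37°C, formazan dissolved in DMSO, absorbance at 492 nm. Three to four independent experiments.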
# HK-2 [3] = test: Antiinflammatory activity in human HK2 cells assessed as suppression of cisplatin-induced TNF-alpha mRNA level at 4 uM by SYBR-green based RT-PCR analysis; assay type: functional, cell-based; summary of the method: as §1
# HK-2 [4] = test: Antiinflammatory activity in human HK2 cells assessed as suppression of cisplatin-induced IL-6 mRNA level at 4 uM by SYBR-green based RT-PCR analysis; assay type: functional, cell-based; summary of the method: as §1
# HK-2 [5] = test: Protection against cisplatin-induced cell death in human HK2 cells assessed as increase in survival rate preincubated for 6 hrs followed by cisplatin addition measured after 24 hrs by MTT assay; assay type: functional, cell-based
# HK-2 [6] = test: Cytotoxicity against human HK2 cells assessed as reduction in cell viability at 1 to 256 uM after 24 hrs by MTT assay; assay type: cell-based; details: hk-2, 24 h
# Summary of the method: (§2)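 MTT cytotoxicity read-out on HK2 cells. Medium was changed, MTT in PBS added to a final 0.5 mg/mL, and plates incubated 4 h at 37°C. Medium was then removed, formazan dissolved in DMSO, and absorbance read at 492 nm.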
# HK-2 [7] = test: Cytotoxicity against human HK2 cells assessed as reduction in cell viability after 24 hrs by MTT assay; assay type: cell-based; details: hk-2, 24 h; summary of the method: as §2
# HK-2 [8] = test: Antiinflammatory activity in human HK2 cells assessed as suppression of cisplatin-induced IL-6 […] level at 4 uM by ELISA; assay type: functional, cell-based
# Summary of the method: (§3)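 HK2 cells starved overnight in DMEM/F12 with 0.5% FBS, pretreated with compound 6 h, then cisplatin 20 μM added. After 24 h, cytokine protein in the culture medium was measured with human TNF-α, IL-6 or MCP-1 ELISA kits per manufacturer's instructions. Three to four independent experiments.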
# HK-2 [9] = test: Antiinflammatory activity in human HK2 cells assessed as suppression of cisplatin-induced MCP-1 […] level at 4 uM by ELISA; assay type: functional, cell-based; summary of the method: as §3
# HK-2 [10] = test: Antiinflammatory activity in human HK2 cells assessed as suppression of cisplatin-induced TNF-alpha […] level at 4 uM by ELISA; assay type: functional, cell-based; summary of the method: as §3
# [11] = target: Transcription factor p65 (Homo sapiens) (UniProt Q04206); test: Inhibition of cisplatin-induced NF-kappaB p65 phosphorylation in human HK2 cells at 4 uM by Western blot analysis; assay type: cell-based
# Transcription factor p65 (Homo sapiens), sequence (Q04206 whole entry): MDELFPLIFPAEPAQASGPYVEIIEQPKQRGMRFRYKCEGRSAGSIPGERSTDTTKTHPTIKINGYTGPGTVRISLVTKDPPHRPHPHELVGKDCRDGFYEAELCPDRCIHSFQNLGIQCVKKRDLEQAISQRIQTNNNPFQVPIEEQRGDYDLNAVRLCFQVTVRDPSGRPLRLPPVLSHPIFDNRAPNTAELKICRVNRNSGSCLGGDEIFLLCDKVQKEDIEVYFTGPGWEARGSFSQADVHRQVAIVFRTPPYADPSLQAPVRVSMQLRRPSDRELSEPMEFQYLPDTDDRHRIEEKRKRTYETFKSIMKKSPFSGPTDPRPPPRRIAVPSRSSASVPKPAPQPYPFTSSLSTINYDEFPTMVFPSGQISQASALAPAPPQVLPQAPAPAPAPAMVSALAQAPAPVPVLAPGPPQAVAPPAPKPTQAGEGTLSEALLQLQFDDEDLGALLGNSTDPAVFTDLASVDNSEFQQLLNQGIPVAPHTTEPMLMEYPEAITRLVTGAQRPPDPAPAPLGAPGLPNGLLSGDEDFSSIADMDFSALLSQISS
# Summary of the method: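 HK2 cells starved overnight in DMEM/F12 with 0.5% FBS, pretreated 6 h with compound, then given cisplatin 20 μM for 24 h. Lysates made in ice-cold RIPA buffer and protein measured by BCA. Run on 10% SDS-PAGE, transferred to nitrocellulose, primary antibodies 18 h at 4°C, IRDye 800 secondary 1.5 h at room temperature.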
Structure (SMILES),Activity (HK-2 [1]),viability at 4 µM (HK-2 [2]) [%],Activity (HK-2 [3]),Activity (HK-2 [4]),Activity (HK-2 [5]),Activity (HK-2 [6]),Activity (HK-2 [7]),Activity (HK-2 [8]),Activity (HK-2 [9]),Activity (HK-2 [10]),inhibition [11]
O=C(Cc1ccc(F)cc1)N[C@@H](Cc1ccc(O)cc1)C(=O)NCCN1CCOCC1,Active,> 30,Active,Active,Dose-dependent effect,Non-Toxic,,,,,
COc1ccc(C2(CNC(=O)[C@](C)(Cc3c[nH]c4ccccc34)NC(=O)Nc3ccc([N+](=O)[O-])cc3)CCCCC2)nc1,Active,,Active,Active,,,Toxic,Active,Active,Active,Active
Cc1ccc(CC(=O)N[C@@H](Cc2ccccc2)C(=O)NCCn2ccnc2)cc1,Active,> 40,Active,Active,Dose-dependent effect,Non-Toxic,,Active,Active,Active,Active
